# Assay results reported in ChEMBL document CHEMBL5108029, “SILAC-based chemoproteomics reveals a neoligan analogue as an anti-inflammatory agent targeting IRGM to ameliorate cytokine storm” (Eur J Med Chem, 2022).
# Calls of active or inactive are those of the source. The rule behind the calls is not given here.
# Assays:
# RAW264.7 [1] = assay: Anti-inflammatory activity against LPS-stimulated mouse RAW264.7 cells assessed as reduction in TNF-alpha expression of M1 macrophages at 100 to 500 nM incubated for 48 hrs in presence of LPS by flow cytometry; assay type: functional, cell-based; conditions: dose 100-500 nM
# Method in brief: (§1)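 RAW 264.7 cells in DMEM with 10% heat-inactivated FBS at 37 °C, 5% CO2, subcultured at 70–80% confluence. Seeded at 1 × 10^6 cells/mL in medium with 1 μg/mL LPS, with compound at final 100 nM or 500 nM. After 48 h, M1 differentiation and TNF-α are read by flow cytometry.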
# CD4+ve Th [2] = assay: Inhibition of cytokine storm in ConA/1L-12-stimulated C57BL/6 mouse CD4+ T-lymphocytes assessed as reduction in Th1 cell differentiation by measuring proportion of CD4+IFNgamma-negative cells at 500 nM incubated for 48 hrs by flow cytometry (reference value: 31%); assay type: functional; design: scale not given: the % may be the effect or the level left
# Method in brief: (§2)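 Splenocytes from C57BL/6 mice after erythrocyte lysis, filtration and counting. Cultured in complete medium with ConA and IL-2 under Th1, Th2 or Th17 differentiation conditions with compound for 48 h. Then PMA, ionomycin and GolgiStop (1:1000) for 4 h. CD4 and intracellular cytokines stained and read by flow cytometry.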
# CD4+ve Th [3] = assay: Inhibition of cytokine storm in ConA/1L-12-stimulated C57BL/6 mouse CD4+ T-lymphocytes assessed as reduction in Th1 cell differentiation by measuring proportion of CD4+IFNgamma-positive cells at 500 nM incubated for 48 hrs by flow cytometry (reference value: 69%); assay type: functional; design: scale not given: the % may be the effect or the level left; method in brief: as §2
# CD4+ve Th [4] = assay: Inhibition of cytokine storm in ConA/1L-12-stimulated C57BL/6 mouse CD4+ T-lymphocytes assessed as reduction in Th2 cell differentiation by measuring proportion of CD4+IL4-negative cells at 500 nM incubated for 48 hrs by flow cytometry (reference value: 32.4%); assay type: functional; design: scale not given: the % may be the effect or the level left; method in brief: as §2
# CD4+ve Th [5] = assay: Inhibition of cytokine storm in ConA/1L-12-stimulated C57BL/6 mouse CD4+ T-lymphocytes assessed as reduction in Th2 cell differentiation by measuring proportion of CD4+IL4-positive cells at 500 nM incubated for 48 hrs by flow cytometry (reference value: 67.6%); assay type: functional; design: scale not given: the % may be the effect or the level left; method in brief: as §2
# CD4+ve Th [6] = assay: Inhibition of cytokine storm in ConA/1L-12-stimulated C57BL/6 mouse CD4+ T-lymphocytes assessed as reduction in Th17 cell differentiation by measuring proportion of CD4+IL17A-negative cells at 500 nM incubated for 48 hrs by flow cytometry (reference value: 31.6%); assay type: functional; design: scale not given: the % may be the effect or the level left; method in brief: as §2
# CD4+ve Th [7] = assay: Inhibition of cytokine storm in ConA/1L-12-stimulated C57BL/6 mouse CD4+ T-lymphocytes assessed as reduction in Th17 cell differentiation by measuring proportion of CD4+IL17A-positive cells at 500 nM incubated for 48 hrs by flow cytometry (reference value: 68.4%); assay type: functional; design: scale not given: the % may be the effect or the level left; method in brief: as §2
# CD4+ve Th [8] = assay: Cytotoxicity against C57BL/6 mouse CD4+ T-lymphocytes at 500 nM measured upto 48 hrs; assay type: toxicity, cell-based; conditions: 0.5 µM
# RAW264.7 [9] = assay: Anti-inflammatory activity against LPS-stimulated mouse RAW264.7 cells assessed as proportion of polarized M1 macrophages at 100 nM incubated for 48 hrs in presence of LPS by flow cytometry (reference value: 90.3%); assay type: functional; method in brief: as §1
# RAW264.7 [10] = assay: Anti-inflammatory activity against LPS-stimulated mouse RAW264.7 cells assessed as proportion of polarized M1 macrophages at 500 nM incubated for 48 hrs in presence of LPS by flow cytometry (reference value: 90.3%); assay type: functional; method in brief: as §1
# RAW264.7 [11] = assay: Anti-inflammatory activity against LPS-stimulated mouse RAW264.7 cells assessed as TNF-alpha expression of M1 macrophages at 100 nM incubated for 48 hrs in presence of LPS by flow cytometry (reference value: 82.1%); assay type: functional; method in brief: as §1
# RAW264.7 [12] = assay: Anti-inflammatory activity against LPS-stimulated mouse RAW264.7 cells assessed as TNF-alpha expression of M1 macrophages at 500 nM incubated for 48 hrs in presence of LPS by flow cytometry (reference value: 82.1%); assay type: functional; method in brief: as §1
# RAW264.7 [13] = assay: Anti-inflammatory activity against LPS-stimulated mouse RAW264.7 cells assessed as reduction in M1 polarization of macrophages at 100 to 500 nM incubated for 48 hrs in presence of LPS by flow cytometry; assay type: functional, cell-based; conditions: dose 100-500 nM; method in brief: as §1
# Mus musculus [14] = assay: Anti-inflammatory activity against CLP-induced sepsis C57BL/6J mouse model assessed as proportion of neutrophils at 100 mg/kg by flow cytometry (reference value: 6.6%); assay type: functional
# Mus musculus [15] = assay: Anti-inflammatory activity against CLP-induced sepsis C57BL/6J mouse model assessed as proportion of M1 macrophages at 100 mg/kg by flow cytometry (reference value: 98.4%); assay type: functional
# [16] = Inhibition of cytokine storm in CLP-induced sepsis C57BL/6J mouse model assessed as disruption of Th1 and Th2 cells imbalance by measuring CD4+IFNgamma-negative cells at 100 mg/kg by flow cytometry (reference value: 26.3%); assay type: functional; design: scale not given: the % may be the effect or the level left
# [17] = Inhibition of cytokine storm in CLP-induced sepsis C57BL/6J mouse model assessed as disruption of Th1 and Th2 cells imbalance by measuring CD4+IFNgamma-positive cells at 100 mg/kg by flow cytometry (reference value: 73.7%); assay type: functional; design: scale not given: the % may be the effect or the level left
# [18] = Inhibition of cytokine storm in CLP-induced sepsis C57BL/6J mouse model assessed as disruption of Th1 and Th2 cells imbalance by measuring CD4+IL4-negative cells at 100 mg/kg by flow cytometry (reference value: 95.3%); assay type: functional; design: scale not given: the % may be the effect or the level left
# [19] = Inhibition of cytokine storm in CLP-induced sepsis C57BL/6J mouse model assessed as disruption of Th1 and Th2 cells imbalance by measuring CD4+IL4-positive cells at 100 mg/kg by flow cytometry (reference value: 4.69%); assay type: functional; design: scale not given: the % may be the effect or the level left
# [20] = Inhibition of cytokine storm in CLP-induced sepsis C57BL/6J mouse model assessed as reduction in Th17 cell differentiation by measuring CD4+IL17A-negative cells at 100 mg/kg by flow cytometry (reference value: 50.2%); assay type: functional; design: scale not given: the % may be the effect or the level left
# [21] = Inhibition of cytokine storm in CLP-induced sepsis C57BL/6J mouse model assessed as reduction in Th17 cell differentiation by measuring CD4+IL17A-positive cells at 100 mg/kg by flow cytometry (reference value: 49.8%); assay type: functional; design: scale not given: the % may be the effect or the level left
# Mus musculus [22] = assay: Anti-inflammatory activity against CLP-induced sepsis C57BL/6J mouse model assessed as proportion of Foxp3-positive Treg cells at 100 mg/kg by flow cytometry (reference value: 2.08%); assay type: functional
# Mus musculus [23] = assay: Anti-inflammatory activity against CLP-induced sepsis C57BL/6J mouse model assessed as proportion of Tr1 cells producing IL-10 at 100 mg/kg by flow cytometry (reference value: 24.5%); assay type: functional
# Mus musculus [24] = assay: Anti-inflammatory activity against CLP-induced sepsis C57BL/6J mouse model assessed as reduction in edema and hepatocyte necrosis at 100 mg/kg by Hematoxylin and eosin staining based analysis; assay type: functional, organism-based
# Method in brief: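 Liver tissue from CLP-septic C57BL/6J male mice (8–10 wk), stained with H&E and examined for edema and hepatocyte necrosis.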
# [25] = target: T1, Immunity-related GTPase family M protein 1 (Mus musculus) (UniProt Q60766); assay: Binding affinity to IRGM in LPS-stimulated mouse RAW264.7 cells at 100 uM preincubated with LPS for 48 hrs followed by incubation with compound for 3 hrs by SILAC-pull down based analysis; assay type: cell-based
# T1 sequence (whole entry): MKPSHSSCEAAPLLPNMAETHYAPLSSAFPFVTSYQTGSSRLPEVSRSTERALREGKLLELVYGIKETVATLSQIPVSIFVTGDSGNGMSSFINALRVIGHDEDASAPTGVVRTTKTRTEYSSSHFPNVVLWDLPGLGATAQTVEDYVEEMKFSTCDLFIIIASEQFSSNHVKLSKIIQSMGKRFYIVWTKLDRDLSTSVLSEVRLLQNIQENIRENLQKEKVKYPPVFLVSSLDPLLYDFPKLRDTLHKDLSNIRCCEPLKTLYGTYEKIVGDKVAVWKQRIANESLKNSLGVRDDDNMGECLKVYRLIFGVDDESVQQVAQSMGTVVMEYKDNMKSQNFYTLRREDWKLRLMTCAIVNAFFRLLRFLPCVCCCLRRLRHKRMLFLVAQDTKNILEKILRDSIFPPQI
# Method in brief: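 RAW 264.7 cells were SILAC heavy- or light-labeled and polarized with 1 μg/mL LPS for 48 h. Lysates at 2 mg/mL in PBS: heavy with probe 10 (100 μM), light with 100 μM competitor, 3 h at room temperature. Then 365 nm UV at 4 °C and click with biotin-azide (final 500 μM) and Cu+ (final 1 mM) for 3 h. Acetone precipitation, streptavidin bead capture, SDS-PAGE and MS; Heavy/Light ratios by MaxQuant.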
# [26] = target: T2, Immunity-related GTPase family M protein (Homo sapiens) (UniProt A1A4Y4); assay: Binding affinity to IRGM (unknown origin) by gene ontology analysis
# T2 sequence (whole entry): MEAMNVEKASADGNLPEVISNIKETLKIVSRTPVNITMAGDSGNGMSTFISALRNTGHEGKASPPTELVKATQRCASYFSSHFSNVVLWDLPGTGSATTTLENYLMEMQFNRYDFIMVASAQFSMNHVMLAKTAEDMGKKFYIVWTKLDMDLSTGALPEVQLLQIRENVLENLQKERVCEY
# [27] = target: T1, Immunity-related GTPase family M protein 1 (Mus musculus); assay: Binding affinity to IRGM in LPS-stimulated mouse RAW264.7 cells at 100 uM preincubated with LPS for 48 hrs followed by incubation with compound for 3 hrs by immunoblot analysis; assay type: cell-based
# Method in brief: (§3)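 Lysates of LPS-polarized (1 μg/mL, 48 h) RAW 264.7 cells at 2 mg/mL, incubated 3 h at room temperature with 100 μM probe 10 plus competitor at 10–100 μM. Then UV 365 nm crosslinking, click with biotin-azide, streptavidin pull-down, and immunoblotting for IRGM.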
# [28] = target: T1, Immunity-related GTPase family M protein 1 (Mus musculus); assay: Binding affinity to IRGM in LPS-stimulated mouse RAW264.7 cells by competitive pull down based immunoblot analysis; assay type: cell-based; conditions: dose 10-100 µM, DDE = dose-dependent effect; method in brief: as §3
# [29] = target: T2, Immunity-related GTPase family M protein (Homo sapiens); assay: Binding affinity to IRGM (unknown origin) assessed as protection of protein from temperature-dependent denaturation at 100 uM by CETSA analysis
# [30] = target: T2, Immunity-related GTPase family M protein (Homo sapiens); assay: Binding affinity to IRGM (unknown origin) assessed as protection of protein from pronase proteolysis by DARTS analysis; conditions: dose 1-100 µM, DDE = dose-dependent effect
# Method in brief: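 DARTS: samples treated with compound at 1–100 μM, then digested with pronase; IRGM detected by immunoblot.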
Compound,Activity (RAW264.7 [1]),Activity (CD4+ve Th [2]) [%],Activity (CD4+ve Th [3]) [%],Activity (CD4+ve Th [4]) [%],Activity (CD4+ve Th [5]) [%],Activity (CD4+ve Th [6]) [%],Activity (CD4+ve Th [7]) [%],Activity (CD4+ve Th [8]),Activity (RAW264.7 [9]) [%],Activity (RAW264.7 [10]) [%],Activity (RAW264.7 [11]) [%],Activity (RAW264.7 [12]) [%],Activity (RAW264.7 [13]),further results
C=CCC1=C[C@]2(OC)C(=CC1=O)O[C@H](c1ccc(OC)c(OC)c1)[C@H]2C,Active,75.7,24.3,85.7,14.3,78.6,21.4,Non-Toxic,–,–,–,–,–,–
C#CCCC1(CCOc2cc3c(cc2CC=C)[C@H](C)[C@@H](c2ccc(OC)c(OC)c2)O3)N=N1,–,–,–,–,–,–,–,–,81.8,82.6,28.9,26.6,–,–
COc1ccc(/C=C/COc2cccc(O)c2)cc1OC,Active,74.9,25.1,76,24,74.1,25.9,Non-Toxic,–,–,–,–,–,–
C=CCOc1cccc(OC/C=C/c2ccc(OC)c(OC)c2)c1,Active,74.4,25.6,85.2,14.8,76.1,23.9,Non-Toxic,–,–,–,–,Active,–
C[C@]12CCC(=O)C=C1CC[C@@H]1[C@@H]2[C@@H](O)C[C@@]2(C)[C@H]1CC[C@]2(O)C(=O)CO,Active,–,–,–,–,–,–,–,–,–,–,–,–,–
C=CCc1cc2c(cc1O)O[C@H](c1ccc(OC)c(OC)c1)[C@H]2C,Active,57.2,42.8,64.9,35.1,57.7,42.3,Non-Toxic,82.9,83.2,19.5,22.8,Active,Activity (Mus musculus [14]): 1.09%; Activity (Mus musculus [15]): 71.3%; Activity [16]: 88.7%; Activity [17]: 11.3%; Activity [18]: 98.5%; Activity [19]: 1.53%; Activity [20]: 82.5%; Activity [21]: 17.5%; Activity (Mus musculus [22]): 0.53%; Activity (Mus musculus [23]): 11.2%; Activity (Mus musculus [24]): Active; Activity [25]: Active; Activity [26]: Active; Activity [27]: Active; Activity [28]: Dde; Activity [29]: Active; Activity [30]: Dde
